# Experimental data as given in ChEMBL document CHEMBL3244385, “Antitumor anthracycline antibiotics. Structure-activity and structure-cardiotoxicity relationships of rubidazone analogues” (J Med Chem, 1978).
# Experiments:
# Calf thymus DNA = assay: Binding affinity to calf thymus DNA assessed as change in melting temperature at 5 uM by spectrophotometer analysis; assay type: nucleic-acid assay; settings: Bos taurus
# Procedure, shortened: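 Drug dissolved in Me2SO, diluted with buffer, then mixed with calf thymus DNA. Final mix: 0.01 M phosphate pH 7, 5×10^-5 M DNA, 5×10^-6 M drug, 10^-5 M EDTA, 5% Me2SO. Absorbance at 259 nm recorded every 30 s while heating at 18 °C/h. Tm is the midpoint of the corrected curve; the shift is taken against DNA alone.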
# [1] = Half life in 0.01 M phosphate buffer at 10 uM at pH 7.4 at 50 degC; assay type: physicochemical
# Procedure, shortened: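 Drug at 1×10^-5 M in 0.01 M phosphate, pH 7.4, 50 °C, no DNA. Absorbance followed continuously for 3 h at a drug-specific wavelength (345 or 259 nm). Buffer baseline subtracted. Data fit to A = ΣA0 + c·e^(-kt), with ΣA0 the absorbance of daunorubicin plus the […], and t1/2 derived from the fit.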
# L1210 [2] = assay: Inhibition of DNA synthesis in mouse L1210 cells; assay type: functional; settings: read-out: ED50 (the source's name)
# L1210 [3] = assay: Inhibition of RNA synthesis in mouse L1210 cells; assay type: functional; settings: read-out: ED50 (the source's name)
# [4] = Partition coefficient, log P of the compound; assay type: physicochemical; settings: octanol/water
# [5] = Dissociation constant, pKa of Ar-COOH group of the compound; assay type: physicochemical
# P388 [6] = assay: In vivo antitumor activity against mouse P388 cells allografted in BDF/CDF mouse assessed as host survival time at 16 mg/kg, ip administered on days 1 to 9 relative to control; assay type: functional; settings: route intraperitoneal
# Procedure, shortened: (§1)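 P-388 lymphocytic leukemia, 10⁶ cells injected ip into BDF or CDF mice on day 0; drug given ip daily on days 1-9 at the stated dose. Read-out T/C: average survival time of treated mice as percent of untreated controls. Assays run by NCI Drug Research and Development Program.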
# P388 [7] = assay: In vivo antitumor activity against mouse P388 cells allografted in BDF/CDF mouse assessed as host survival time at 8 mg/kg, ip administered on days 1 to 9 relative to control; assay type: functional; settings: route intraperitoneal; procedure, shortened: as §1
# P388 [8] = assay: In vivo antitumor activity against mouse P388 cells allografted in BDF/CDF mouse assessed as host survival time at 4 mg/kg, ip administered on days 1 to 9 relative to control; assay type: functional; settings: route intraperitoneal; procedure, shortened: as §1
# P388 [9] = assay: In vivo antitumor activity against mouse P388 cells allografted in BDF/CDF mouse assessed as host survival time at 2 mg/kg, ip administered on days 1 to 9 relative to control; assay type: functional; settings: route intraperitoneal; procedure, shortened: as §1
# P388 [10] = assay: In vivo antitumor activity against mouse P388 cells allografted in BDF/CDF mouse assessed as host survival time at 1 mg/kg, ip administered on days 1 to 9 relative to control; assay type: functional; settings: route intraperitoneal; procedure, shortened: as §1
# P388 [11] = assay: In vivo antitumor activity against mouse P388 cells allografted in BDF/CDF mouse assessed as host survival time at 0.5 mg/kg, ip administered on days 1 to 9 relative to control; assay type: functional; settings: route intraperitoneal; procedure, shortened: as §1
# P388 [12] = assay: In vivo antitumor activity against mouse P388 cells allografted in BDF/CDF mouse assessed as host survival time at 0.25 mg/kg, ip administered on days 1 to 9 relative to control; assay type: functional; settings: route intraperitoneal; procedure, shortened: as §1
# P388 [13] = assay: In vivo antitumor activity against mouse P388 cells allografted in BDF/CDF mouse assessed as host survival time at 0.125 mg/kg, ip administered on days 1 to 9 relative to control; assay type: functional; settings: route intraperitoneal; procedure, shortened: as §1
# Rattus norvegicus [14] = species on record: Rattus norvegicus; assay: Cardiotoxicity in rat ECG model; settings: in vivo
# Rattus norvegicus [15] = species on record: Rattus norvegicus; assay: Cardiotoxicity in rat ECG model relative to adriamycin; settings: in vivo
# [16] = Drug metabolism in 0.01 M phosphate buffer assessed as hydrolysis rate after 3 hrs at 50 degC
smiles,measurement,setting,value
COc1cccc2c1C(=O)c1c(O)c3c(c(O)c1C2=O)C[C@@](O)(/C(C)=N/NC(=O)c1ccc(Cl)cc1)C[C@@H]3O[C@H]1C[C@H](N)[C@H](O)[C@H](C)O1.Cl,ΔTm,Calf thymus DNA,11.4 °C
same,half-life at 10 µM,[1],37 min
same,EC50,L1210 [2],1.9 µM
same,EC50,L1210 [3],1 µM
same,logP,[4],1.75
same,pKa,[5],4.03
same,T/C,P388 [6],63%
same,T/C,P388 [7],109%
same,T/C,P388 [8],211%
same,T/C,P388 [9],163%
same,T/C,P388 [10],145%
same,T/C,P388 [11],139%
same,T/C,P388 [12],145%
same,T/C,P388 [13],110%
same,MCCD,Rattus norvegicus [14],48 mg/kg
same,Ratio,Rattus norvegicus [15],3.5
same,Drug metabolism,[16],metabolite_detected
